Screening data (PubChem BioAssay)
SIRT5 block – blocks human SIRT5 desuccinylation of peptide. Q9NXA8. Purified SirT5, succinyl-peptide AMC, trypsin-coupled fluorescence. inhibition, % at 15 µM. 330,000 tested, 1.1% active; in the data active means inhibition above about 15%; inconclusive means no clear call, values can overlap the other calls
Target sequence (Q9NXA8 whole entry, looked up): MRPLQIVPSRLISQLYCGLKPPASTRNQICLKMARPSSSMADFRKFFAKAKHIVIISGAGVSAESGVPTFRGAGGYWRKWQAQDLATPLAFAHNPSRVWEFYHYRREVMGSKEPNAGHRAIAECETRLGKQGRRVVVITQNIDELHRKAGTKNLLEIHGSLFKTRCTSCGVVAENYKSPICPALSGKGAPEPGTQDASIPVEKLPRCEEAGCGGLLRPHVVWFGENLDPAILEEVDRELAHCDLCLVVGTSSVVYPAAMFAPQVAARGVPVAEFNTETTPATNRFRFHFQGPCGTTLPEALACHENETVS
E-selectin induc – E-selectin induction on HUVECs. P16581. AID 686992. 260,000 tested, 0.37% active. activation, % at 7.58 µM. HUVEC E-selectin immunofluorescence imaging; normalized: neutral wells 0, TNF-alpha wells 100;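 active means mean E-selectin-positive cell signal at least 10% of the positive control, reached in at least 60% of replicates, without over 20% cell loss; inconclusive means no rule given, readout overlaps actives, possibly toxicity-flagged; inactive means the rest, including those meeting only one limit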
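assay system = HUVEC, human umbilical vein endothelial cells | input = 3,000 HUVEC seeded per well | medium = EGM-2 growth medium on 0.1% gelatin-coated wells | dosing = one compound dose added by pin transfer | signal = immunofluorescence imaging | read-out basis = % PE-positive cells | control set = TNF-alpha, DMSO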
DENV2 CPE – protects cells from dengue virus 2 cytopathic effect; DENV2-infected cells, cytopathic effect rescue, plate reader; CPE inhibition, % at 9.99 µM; 350,000 tested, 1.7% active; in the data active means CPE inhibition above about 20%, passing the limit was not always enough; inconclusive means no clear call, values can overlap the other calls; tested in BHK-21 cells
Each line names hits and unclear results; the compound was inactive in the other large screens; ! = not confirmed by another sample. A selection: hits, their analogues and other compounds. The true share with any hit is near 2.9%.

O=C(NC1CCCC1)C1C(c2ccc(C(F)(F)F)cc2)=Nc2ccccc2N1C(=O)c1ccccc1 (stereo not drawn)	E-selectin induc 135.6
COc1ccccc1C1NC(=O)NC(C)=C1C(=O)Nc1cccc(C)c1C (stereo not drawn)	none
Cc1oc(-c2ccc(Cl)cc2)nc1CN1CCCC(C(=O)N2CCN(C(=O)c3ccco3)CC2)C1 (stereo not drawn)	none
COc1cccc(C(=O)Nc2ccc3c(c2)C(=O)N(C)C[C@@H](OC)[C@H](C)CN(CCc2ccccc2)[C@H](C)CO3)c1	none
C[C@@H]1CN([C@H](C)CO)S(=O)(=O)c2ccc(C3=CCCC3)cc2O[C@H]1CN(C)Cc1ccccc1	none
O=C(C[C@@H]1CC[C@H]2[C@@H](COC[C@H](O)CN2C(=O)c2ccccc2F)O1)N1CCCCC1	none
C[C@@H]1CN([C@H](C)CO)S(=O)(=O)c2ccc(C3=CCCC3)cc2O[C@@H]1CN(C)Cc1cccnc1	none
COCC(=O)Nc1ccc2c(c1)OC[C@@H](C)N(Cc1cccc(F)c1)C[C@@H](C)[C@@H](OC)CN(C)C2=O	none
O=C(NCCc1ccccc1)C1C(=O)Nc2ccccc2C(=O)N1C1CCCCC1 (stereo not drawn)	E-selectin induc 207
O=C(O)C1(S(=O)(=O)CCC(F)=C(F)F)CC1	none (no result: E-selectin induc)
CCOC(=O)c1[nH]c2ccccc2c1NC(=O)c1ccc2c(c1)OCO2	DENV2 CPE 40
Cc1ccc(C(=O)O)cc1NS(=O)(=O)c1ccc2ccccc2c1	none
O=C(Nc1ccccc1Cl)N1C[C@H]2[C@@H](c3ccccc31)[C@@H](CO)N2C(=O)c1cccnc1	none
CS(=O)(=O)Nc1ccc2c(c1)[C@@H]1C[C@@H](CC(=O)NCc3ccccc3)O[C@H](CO)[C@@H]1O2	none
C[C@@H]1CN([C@@H](C)CO)S(=O)(=O)c2ccc(C#CC3CC3)cc2O[C@@H]1CN(C)C(=O)Cc1ccncc1	none
CC(=O)N(Cc1cccc(F)c1)C[C@H]1[C@@H](c2ccccc2)[C@@H](CO)N1C(C)=O	SIRT5 block 28.1
COc1ccc2c3c([nH]c2c1)[C@H](CO)N(C(=O)Nc1cccc(F)c1)CC31CCN(CC2CC2)CC1	none
COCCNC(=O)C[C@@H]1CC[C@@H]2[C@@H](COc3ccc(NC(=O)C4CCOCC4)cc3C(=O)N2C)O1	DENV2 CPE 21.1
COc1ccc(CCNC(=O)COc2ccc(C)nc2[N+](=O)[O-])cc1OC	none
O=C1O[C@H](c2ccccc2)[C@H](c2ccccc2)N2[C@H]1[C@@H](C(=O)N1CCCCCCC1)[C@]1(C(=O)Nc3ccccc31)[C@H]2c1ccccc1OCCO	DENV2 CPE 42 (no result: E-selectin induc)
CC(C)=CC(=O)O[C@@H]1Cc2c(ccc3ccc(=O)oc23)OC1(C)C	none (no result: SIRT5 block)
O=C(NCc1ccncn1)[C@H]1[C@H](CO)[C@H]2Cn3c(ccc(-c4ccccc4)c3=O)[C@H]2N1CC1CC1	none
CCCNC(=O)N1C[C@H](O)COC[C@@H]2O[C@H](CC(=O)N3CCCCC3)CC[C@H]21	none
CSc1ccccc1NC(=O)c1ccccn1	none (no result: SIRT5 block, E-selectin induc)
COc1cc(/C=C2\SC(=S)N(C(C(=O)O)c3ccccc3)C2=O)cc(OC)c1OC (stereo not drawn)	SIRT5 block 16 (no result: E-selectin induc)
CNC[C@H]1Oc2c(NS(=O)(=O)c3ccc(Cl)cc3)cccc2C(=O)N([C@@H](C)CO)C[C@@H]1C	DENV2 CPE 94
O=C(CNC(=O)c1ccccc1)N/N=C/c1cc(Br)ccc1O	none (no result: E-selectin induc, DENV2 CPE)
CN1CCN(C(=O)C2=C[C@@H](c3ccc(C(F)(F)F)cc3)C[C@@H](OCCCCO)O2)CC1	none
CCc1cc(CNC(=O)C2CCC(=O)N(Cc3ccc(Cl)cc3)C2)on1 (stereo not drawn)	none
O=C(c1ccncc1)N1C[C@@H]2[C@H](c3ccccc31)[C@H](CO)N2C(=O)c1ccccc1F	none
N#C[C@H]1[C@H](c2ccccc2C2=CCCC2)[C@@H](CO)N1C(=O)Cc1ccncc1	none
O=C(Nc1nc(-c2ccccc2)cs1)c1ccc(S(=O)(=O)N2CCc3ccccc32)cc1	DENV2 CPE inconclusive
CNc1nc(Oc2cccc(NC(C)=O)c2)c2sccc2n1	DENV2 CPE 53 (no result: SIRT5 block)
C=CCN1C(=O)[C@@]2(O[C@@H](CCn3cc(CCO)nn3)[C@H]([Si](C)(C)c3ccc(OC)cc3)[C@H]2C)c2cc(N3CCOC3=O)ccc21	none (no result: E-selectin induc)
O=C(C1CC1)N1CC[C@@H]2[C@H]1c1cc(Br)ccc1N[C@@H]2CO	DENV2 CPE 36 (no result: SIRT5 block)
Cc1c(C(=O)NC(=S)NCC(C)C)oc2ccccc12	none
O=C(CSc1nc(C(F)(F)F)cc(=O)[nH]1)N1CCOCC1	none
Cc1cc(C)n(C(=O)CNC(=O)c2cccc(Cl)c2)n1	none
CCCNC(=O)C1(C)CCCN(Cc2ccsc2)C1 (stereo not drawn)	none
COc1cc(C(C(=O)NCc2ccccc2)N(Cc2ccco2)C(=O)c2cnccn2)cc(OC)c1OC (stereo not drawn)	none
O=C(Nc1nc(-c2ccco2)c(-c2ccco2)s1)c1ccc(F)cc1F	DENV2 CPE 68.2
COc1ccc(S(=O)(=O)N2CCOCC2)cc1NC(=O)COC(=O)C1COc2ccccc2O1 (stereo not drawn)	E-selectin induc 117.8, DENV2 CPE inconclusive
OCCCNc1nc(-c2ccc(Cl)cc2)nc2ccccc12	none
COCC#Cc1ccc2c(c1)O[C@H](CN(C)C(=O)Nc1ccccc1F)[C@@H](C)CN([C@@H](C)CO)S2(=O)=O	none
Cc1c(N=NC2=C(O)CCCC2=O)c(=O)n(-c2ccccc2)n1C	SIRT5 block 25.6 (no result: E-selectin induc)
CC(C)CC#Cc1ccc2c(c1)O[C@@H](CN(C)S(=O)(=O)c1ccc(F)cc1)[C@@H](C)CN([C@@H](C)CO)S2(=O)=O	none (no result: SIRT5 block, DENV2 CPE)
C[C@@H]1CCCCO[C@H](CN(C)C(=O)CCC(F)(F)F)[C@H](C)CN([C@H](C)CO)C(=O)c2cc(NC(=O)c3ccccc3)ccc2O1	none
COCCCn1c(=O)/c(=C\c2ccccc2OC(F)F)s/c1=C(/C#N)C(N)=O	E-selectin induc 37.6
CN(C)S(=O)(=O)c1ccc(C(=O)OCC(=O)Nc2sc3c(c2C#N)CCCCC3)cc1	none (no result: E-selectin induc)
Cc1ccccc1S(=O)(=O)Cc1ccc(C(=O)NC2CC2)o1	none (no result: E-selectin induc)
COc1cccc(S(=O)(=O)N(C)C[C@@H]2Oc3cc(C#CCC(C)C)ccc3S(=O)(=O)N([C@@H](C)CO)C[C@@H]2C)c1	none
CN1C(=O)c2cc(NC(=O)C3CCCC3)ccc2OC[C@H]2O[C@H](CC(=O)NCCc3ccncc3)CC[C@H]21	DENV2 CPE 165.6
Cc1noc(C)c1S(=O)(=O)N(C)C[C@H]1Oc2ccc(NS(C)(=O)=O)cc2CC(=O)N([C@@H](C)CO)C[C@H]1C	E-selectin induc 28 (no result: DENV2 CPE)
CNC[C@@H]1Oc2c(NS(=O)(=O)c3ccc(Cl)cc3)cccc2C(=O)N([C@@H](C)CO)C[C@@H]1C	none
COc1cccc(C(=O)N2CCN(Cc3cccc(F)c3)CC2)c1	none (no result: E-selectin induc, DENV2 CPE)
Cc1ccccc1-c1cc(C(=O)NCc2cccc(C(F)(F)F)c2)nn1CC1CC(c2cccc([N+](=O)[O-])c2)=NO1 (stereo not drawn)	DENV2 CPE 49 (no result: SIRT5 block, E-selectin induc)
Cc1ccc2c(c1)CO[C@@]21O[C@H](CCO)C[C@H](O)[C@H]1O	SIRT5 block 23.0
COc1ccc(S(=O)(=O)N(C)C[C@H]2OCc3ccccc3-c3ccccc3C(=O)N([C@@H](C)CO)C[C@@H]2C)cc1	none
CN1CCN(C(=O)c2cccc(-c3ccc4nncn4c3)c2)CC1	none
CCn1c(=O)n(CC)c2cc(N3CCCC3)c(NC(=O)c3ccccc3)cc21	DENV2 CPE inconclusive (no result: E-selectin induc)
